Hck Nef HTS: blocks Nef-activated human Hck kinase; P08631; Recombinant Hck-YEEI plus Nef, Z-Lyte FRET kinase assay; inhibition, % at 20 µM; actives 0.68% (n = 220,000); AID 463187;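 active = Hck-Nef kinase inhibition above about 50%, limit read from the data; inactive = inhibition below that limit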;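 note: 0% = DMSO with Hck plus Nef and 100% = Hck alone without Nef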
RanGTP-Impb inh: disruptors of Ran-importin-beta complex formation – biochemical, FRET, CFP-Ran, YFP-importin-beta, homogeneous, primary screen; actives 1.1% (n = 300,000); cell-free CFP-Ran/YFP-importin-beta FRET ratio; inhibition, % (no concentration beside the values);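 active = more than half of the replicate wells show a fall in the fluorescence ratio signal beyond about 16%, limit read from the data, passing the limit was not always enough; inconclusive = exactly half of the replicate wells pass the set limit; inactive = fewer than half of replicates pass the limit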;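 note: 0% = DMSO wells and 100% = Ran loaded with GDP instead of GTP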
Runt-SMMHC FRET: Runt domain-CBFb-SMMHC interaction inhibition; Q01196+Q13951; Cerulean-Runt/Venus-CBFb-SMMHC FRET ratio 530/480, 1 h; inhibition, % at 20 µM; actives 0.74% (n = 220,000);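 active = mean inhibition across duplicate retests at 20 µM reaching about 50%, limit read from the data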;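 note: 0% = DMSO wells and 100% = wells with excess untagged CBFb-SMMHC; inhibitors lower the FRET ratio by blocking Runt binding to CBFb-SMMHC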
Target sequence (Q01196 whole entry, looked up, the tested form may be a part): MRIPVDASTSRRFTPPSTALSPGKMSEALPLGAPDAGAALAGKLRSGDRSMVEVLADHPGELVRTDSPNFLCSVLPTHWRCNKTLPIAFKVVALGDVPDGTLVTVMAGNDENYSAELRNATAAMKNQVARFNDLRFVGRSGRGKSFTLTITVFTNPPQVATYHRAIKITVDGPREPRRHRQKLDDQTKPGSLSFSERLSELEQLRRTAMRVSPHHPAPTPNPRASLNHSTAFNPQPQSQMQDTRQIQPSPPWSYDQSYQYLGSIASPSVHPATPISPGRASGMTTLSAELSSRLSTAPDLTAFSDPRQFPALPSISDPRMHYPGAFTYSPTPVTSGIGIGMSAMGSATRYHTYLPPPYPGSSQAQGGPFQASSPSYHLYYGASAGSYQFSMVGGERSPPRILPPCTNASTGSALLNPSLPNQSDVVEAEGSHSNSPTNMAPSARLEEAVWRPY
Target sequence (Q13951 whole entry, looked up, the tested form may be a part): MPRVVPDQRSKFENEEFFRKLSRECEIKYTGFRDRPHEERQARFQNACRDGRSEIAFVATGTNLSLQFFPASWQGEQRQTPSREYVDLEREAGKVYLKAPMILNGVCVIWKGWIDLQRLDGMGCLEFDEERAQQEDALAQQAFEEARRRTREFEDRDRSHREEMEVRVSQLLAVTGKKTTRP
Runt-CBFb FRET: Runt domain-CBFb interaction inhibition; Q01196+Q13951; Cerulean-Runt/Venus-CBFb FRET ratio 530/480, 1 h; inhibition, % at 20 µM; actives 0.46% (n = 220,000);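 active = inhibition over about 50% at 20 µM in the single-dose screen, limit read from the data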;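 note: 0% = DMSO wells and 100% = excess unlabeled CBFb competitor control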
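Assay system: Cerulean-tagged RUNX1 Runt domain (FRET donor) fusion protein / Amount: 100 nM each of Venus-CBFb and Cerulean-Runt domain / Medium: Tris buffer pH 7.5 with salts and BSA / Also added: Venus-CBFb 100 nM / Schedule: 1 h complex formation plus 1 h compound treatment, room temperature / Signal: FRET fluorescence / Read-out: loss of energy transfer signal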
The depositor's hits bear a star; ? = inconclusive; nt = not tested or not shown. A selection: hits, their analogues and other compounds. The true share with any hit is near 1.8%.

SMILES	Hck Nef HTS	RanGTP-Impb inh	Runt-SMMHC FRET	Runt-CBFb FRET
Cc1ccc(S(=O)(=O)Nc2ccc(C(=O)OCC(=O)N(CCC#N)c3ccccc3)cc2)cc1C	2	-4	1	-3
CCOC(=O)C1CCCN(c2c(NCCc3ccc(Cl)cc3)c(=O)c2=O)C1 (stereo unspecified)	-10	1	-1	-1
O=C1/C(=C/c2ccc(O)c(O)c2)Oc2cc(O)ccc21	-18	nt	55*	-81
CC1CCN(S(=O)(=O)N2CCC(C(=O)NCCc3ccccc3)CC2)CC1	nt	1	nt	nt
CN1CCN(C(=O)c2cc3c(=O)n4ccccc4nc3s2)CC1	nt	20*	nt	nt
Cc1ccc(NC2=CC(=O)CC(C)(C)C2)cc1F	nt	5	nt	nt
c1cc2c3c(cccc3c1)C(N1CCCCCC1)=N2	2	23*	60	-17
Cc1cc(C(N)=O)c2cc(Br)ccc2n1	0	27*	2	0
Nc1nc2ccccc2n1C(=O)c1ccc(F)cc1	21	-2	2	-1
O=C(Oc1ccc2ccc(=O)oc2c1)c1cccs1	56*	2	28	22
CCOc1ccc2nc(N3CCOCC3)nc(C)c2c1	41	58*	79*	74*
COc1ccc2c(c1)cc(C(=O)N[C@@H](CCSC)C(=O)N1CCC(C(=O)O)CC1)n2C	nt	-2	nt	nt
O=Cc1cccc(OC(=O)Nc2ccccc2)c1	nt	7	nt	nt
COc1ccc(C(C(=O)NC2CCCC2)N(Cc2cccnc2)C(=O)c2snc(C(N)=O)c2N)cc1 (stereo unspecified)	nt	3	nt	nt
COCCNC(=O)c1cc2c(=O)n3cccc(C)c3nc2n(Cc2ccncc2)c1=N	151*	192*	40	12
Cc1ccc(C(CC(=O)O)NC(=O)CN2C(=O)c3ccccc3C2=O)cc1 (stereo unspecified)	nt	70*	nt	nt
CN(C)c1c(N)c(=O)oc2ccccc12	14	-1	-4	0
CN(Cc1ccccc1)C(=O)COC(=O)CNS(=O)(=O)c1ccc2ccccc2c1	nt	0	nt	nt
CC(C)N1CCc2c(sc(NC(=O)CCS(=O)(=O)c3ccccc3)c2C(N)=O)C1	nt	153*	nt	nt
COc1ccccc1-n1c(N)c(C(=O)NCC2CCCO2)c2nc3ccccc3nc21 (stereo unspecified)	46	57*	2	-6
CCCCCn1c(NC(=O)c2ccco2)c(S(=O)(=O)c2ccc(C)cc2)c2nc3ccccc3nc21	56*	80*	147*	10
N#Cc1cc2c(=O)n3ccccc3nc2n(Cc2ccco2)c1=NC(=O)c1ccco1	2	56*	nt	4
COc1cc(/C=N/Nc2snc(SC)c2C#N)cc(OC)c1OC	1	1	3	8
CN1CCN(CC(=O)Nc2nnc(-c3cccs3)s2)CC1	5	4	0	-3
Nc1c(C(=O)OCC2CCCO2)c2nc3ccccc3nc2n1C1CCCCC1 (stereo unspecified)	2	0	67*	24
SMILES	Hck Nef HTS	RanGTP-Impb inh	Runt-SMMHC FRET	Runt-CBFb FRET
Cc1cc(C)c2cc(C(=O)N3CCN(c4ncccc4C(F)(F)F)CC3)[nH]c2c1	nt	-2	nt	nt
CN(C)S(=O)(=O)N1CCN(S(=O)(=O)N2CCOCC2)CC1	57*	0	0	2
Oc1ccc(-c2nc3ccccc3s2)c(O)c1	163*	-5	8	6
Nc1ccc(C(=O)Nc2cccc(NC(=O)c3ccc(N)cc3)c2)cc1	nt	2	nt	nt
Cc1ccccc1Oc1nc2c(C)cccn2c(=O)c1/C=C(\C#N)C(=O)NC1CCS(=O)(=O)C1 (stereo unspecified)	9	13	76*	113*
Cn1c(/C=C/c2ccccc2)nc2ccccc21	16	1	4	0
Cc1ccc(C(=O)O)cc1-n1c(C)cc(C=O)c1C	25	2	90*	23
O=C1CCCC2=C1C(c1ccsc1)CC(=O)N2c1ccccc1F (stereo unspecified)	20	0	-1	2
Cc1cc(NC(=O)c2ccc(NC(=O)C(C)Oc3ccccc3)cc2)no1 (stereo unspecified)	0	?	-2	0
COC(=O)c1sccc1NC(=O)C1CC1	1	-1	-1	-1
O=C(CSc1nc2nc(-c3cccs3)cc(C(F)(F)F)c2c(=O)[nH]1)Nc1ccc(F)c(F)c1	54*	1	-1	-8
Cc1noc(/C=C/N(C)C)c1S(=O)(=O)N1CCC(C(=O)NC(C)(C)C)CC1	nt	-3	nt	nt
CC1CCc2nc3ccc(S(=O)(=O)N4CCC(C(=O)NCc5ccccc5Cl)CC4)cc3c(C(=O)O)c2C1 (stereo unspecified)	nt	22*	nt	nt
O=C1NN(c2ccccc2)C(=O)/C1=C\c1ccccc1	nt	-9	nt	nt
O=C1C(=O)N(CCN2CCOCC2)C(c2ccccn2)/C1=C(/O)c1ccccc1 (stereo unspecified)	1	24*	6	8
CC1CCN(C(=O)CSc2nc3c(c(=O)n2C)SC(C)C3)CC1 (stereo unspecified)	nt	8	nt	nt
CCC(C)Nc1nc(N)c([N+](=O)[O-])c(Nc2ccccc2OC)n1 (stereo unspecified)	22	5	3	-4
Cc1c(O)ccc2c(CN3CCN(C/C=C/c4ccccc4)CC3)cc(=O)oc12	40	52*	81*	44
Cc1ccccc1NC(=O)c1cc2c(=O)n3cccc(C)c3nc2s1	nt	84*	nt	nt
COC(=O)c1c(C#N)c(N)nc2c1CCC2	12	66*	62*	96*
N#C/C(=C/c1ccc(N2CCCCC2)o1)C(=O)Nc1ccc(Cl)cc1	-1	8	-43	24
CCOCCCNS(=O)(=O)c1ccc(NC(=O)C2CC(=O)N(c3ccc(C)cc3)C2)cc1 (stereo unspecified)	5	-1	-3	-1
N=c1c(C(=O)NCCN2CCOCC2)cc2c(=O)n3ccccc3nc2n1CCCN1CCOCC1	nt	145*	nt	nt
Cc1cc(C)c(C2=Nn3c(C)nnc3SC2C)cc1C (stereo unspecified)	nt	3	nt	nt
COc1ccccc1NC(=O)CN1CCN(CC(=O)Nc2ccc(F)cc2)CC1	-9	nt	-5	0
CC(C)OC(=O)CC(=O)CSc1nc2c(cc1C#N)CCCCC2	2	26*	71*	35
Cc1ccc(NC(=O)c2nc(S(=O)(=O)Cc3ccccc3C)ncc2Cl)cc1C	nt	-1	nt	nt
COc1ccc(CCNC(=O)c2cc(-c3ccncc3)nc3c(Cl)cccc23)cc1OC	0	4	4	-8
Cc1ccc(C(=O)Nc2cccc(C(F)(F)F)c2)cc1NC(=O)c1nccn1C	40	2	-5	-3
CCOC(=O)/C(C#N)=C/c1c(Oc2cc(C)cc(C)c2)nc2ccccn2c1=O	0	3	4	0

Assay outcomes (PubChem)
